Results from different studies.
Compare with care: the assays were run in different laboratories.
Read-out: cell growth or viability

| Structure (SMILES) | cell line | test | setting | measurement | result |
| --- | --- | --- | --- | --- | --- |
| CC1(C)CCC(CN2CCN(c3ccc(C(=O)NS(=O)(=O)c4ccc(NCC5CCOCC5)c([N+](=O)[O-])c4)c(Oc4cnc5[nH]ccc5c4)c3)CC2)=C(c2ccc(Cl)cc2)C1 | Rec1 | ATP luminescence | 48 h | IC50 | 0.489 µM |
| C=C(F)C(=O)N1CCN(c2nc(OC[C@@H]3CCCN3C)nc3c2CCN(c2cccc4cccc(Cl)c24)C3)C[C@@H]1CC#N | SW1463 | ATP luminescence |  | IC50 | 0.367 µM |
| C=CC(=O)Nc1cc(Nc2nccc(-c3cn(C)c4ccccc34)n2)c(OC)cc1N(C)CCN(C)C | NCI-H1975 | MTT | 0.5 µM, 72 h | inhibition | 69.6% |
| O=C1c2ccccc2C(=O)c2c(Oc3ccc(C(=O)C(Cl)Cl)cc3[N+](=O)[O-])cccc21 | NCI-H1975 | MTT | 2.5 µM | inhibition | 97.1% |
| N[C@H]1CC[C@H](N[C@@H]2C[C@H]2c2ccccc2)CC1 | HEK293 | resazurin |  | IC50 | 120 µM |
| O=C(NO)c1ccc(CNc2nc3cccc(-c4ccc5c(c4)OCO5)n3n2)cc1 | NCI-H322M | SRB |  | GI50 | 600 nM |
| CC1(CN)CCN(c2cnc3c(Sc4ccncc4Cl)n[nH]c3n2)CC1 | NCI-H1975 |  | 96 h | IC50 | 6.68 µM |
| Cc1ccc2c(-c3cc4c(CNCc5cccnc5)cnc(C)c4o3)cc(=O)oc2c1C | NCI-H1975 | MTT | 72 h | IC50 | 43.9 µM |
| NC(=O)c1ccc(Oc2ccc(C(=O)C(Cl)Cl)cc2[N+](=O)[O-])cc1 | NCI-H1975 | MTT | 2.5 µM | inhibition | 97.2% |
| C=CC(=O)Nc1cc(Nc2nccc(-c3cn(C)c4ccccc34)n2)c(OC)cc1N(C)CCN(C)C | NCI-H1975 | MTT | 72 h | IC50 | 29.5 µM |
| COc1cccc2c1C(=O)c1c(O)c3c(c(O)c1C2=O)C[C@@](O)(C(=O)CO)C[C@@H]3O[C@H]1C[C@H](N)[C@H](O)[C@H](C)O1 | HEK293 | MTT | 72 h | IC50 | 0.06 µM |
| C=CC(=O)NC1CCN(c2ncc3ncnc(Nc4ccc(Oc5ccc6c(c5)ncn6C)c(C)c4)c3n2)CC1 | SUM-159-PT |  |  | EC50 | 334 nM |
| NC(=O)COc1ccc(C(=O)C(Cl)Cl)cc1[N+](=O)[O-] | NCI-H1975 | MTT | 2.5 µM | inhibition | 26.3% |
| C=CC(=O)N1CCC([C@@H]2CCNc3c(C(N)=O)c(-c4ccc(Oc5ccccc5)cc4)nn32)CC1 | TMD8 |  | 6 days | IC50 | 0.0007 µM |
| CC(C)Oc1ccc(S(=O)(=O)c2ccc(Oc3cc(OCC(N)=O)c(C(=O)C(Cl)Cl)cc3[N+](=O)[O-])cc2)cc1 | NCI-H1975 | MTT | 72 h | IC50 | 0.3 µM |
| Cc1ncc(CN2CCc3ccccc3C2)c2cc(C(=O)c3ccc4c(c3)OCCO4)oc12 | NCI-H1975 | MTT | 72 h | IC50 | 29.5 µM |
